Laboratory results reported in ChEMBL document CHEMBL3259647, “Design, synthesis, and biological evaluation of potent dual agonists of nuclear and membrane bile acid receptors” (J Med Chem, 2014).
pEC50: −log10 of the molar value. Active and inactive are the calls of the source. The rule behind the calls is not given here.

Assays:
[1] = system: HEK-293T; test: Induction of cAMP production in GP-BAR1-deficient HEK293T cells at 10 uM by cAMP responsive element containing luciferase reporter gene assay; assay type: functional, cell-based; details: Homo sapiens
Procedure, shortened: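 Control transfection of HEK-293T with only the pGL4.29 CRE-luciferase and pGL4.70 Renilla vectors, without GP-BAR1. 24 h after transfection, cells exposed 18 h to 10 μM compound. Luciferase normalized to Renilla.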

[2] = biological target: T1, Bile acid receptor (Homo sapiens) (UniProt Q96RI1); test: Antagonist activity at human FXR transfected in human HepG2 cells assessed as supression of CDCA-induced transcriptional activity at 50 uM by beta-galactosidase reporter gene assay; assay type: cell-based
T1 sequence (whole entry): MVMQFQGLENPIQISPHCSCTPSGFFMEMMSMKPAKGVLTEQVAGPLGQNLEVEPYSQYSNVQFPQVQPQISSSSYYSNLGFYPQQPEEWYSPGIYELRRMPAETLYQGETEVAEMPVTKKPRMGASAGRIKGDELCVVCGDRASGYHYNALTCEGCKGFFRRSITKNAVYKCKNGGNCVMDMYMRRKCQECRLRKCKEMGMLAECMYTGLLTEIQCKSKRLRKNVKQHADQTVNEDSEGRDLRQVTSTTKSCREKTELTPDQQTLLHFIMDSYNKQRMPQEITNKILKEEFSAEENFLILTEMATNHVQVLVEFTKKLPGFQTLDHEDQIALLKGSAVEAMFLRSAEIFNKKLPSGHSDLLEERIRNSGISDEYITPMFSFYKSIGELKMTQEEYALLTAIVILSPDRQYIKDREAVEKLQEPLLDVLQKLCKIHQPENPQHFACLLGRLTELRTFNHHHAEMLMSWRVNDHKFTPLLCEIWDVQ
Procedure, shortened: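 HepG2 cells (MEM with Earle's salts, 10% FBS, 37 °C; 5 × 10⁴ cells/well) transfected with pSG5-FXR, pSG5-RXR, pCMV-βgal and p(hsp27)-TK-LUC IR1 reporter. 24 h post-transfection, treated 18 h with 10 μM CDCA plus 50 μM compound. Luciferase in lysates normalized to β-galactosidase activity. Statistics versus CDCA alone.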

[3] = biological target: T2, G-protein coupled bile acid receptor 1 (Homo sapiens) (UniProt Q8TDU6); test: Transactivation of human GP-BAR1 transfected in HEK293T cells assessed as induction of intracellular cAMP production at 10 uM after 18 hrs by cAMP responsive element containing luciferase reporter gene assay; assay type: functional, cell-based; details: HEK-293T
T2 sequence (whole entry): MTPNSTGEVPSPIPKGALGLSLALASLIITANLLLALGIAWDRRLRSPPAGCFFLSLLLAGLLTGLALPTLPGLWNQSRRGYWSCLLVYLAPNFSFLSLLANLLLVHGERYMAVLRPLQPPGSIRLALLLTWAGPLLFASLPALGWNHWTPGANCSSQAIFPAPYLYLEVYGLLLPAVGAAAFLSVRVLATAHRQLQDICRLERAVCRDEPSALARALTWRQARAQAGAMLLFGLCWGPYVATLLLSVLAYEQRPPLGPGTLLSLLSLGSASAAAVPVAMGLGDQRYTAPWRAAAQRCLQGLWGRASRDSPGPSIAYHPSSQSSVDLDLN
Procedure, shortened: (§1)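 HEK-293T co-transfected with human GP-BAR1 and a CRE-driven luciferase reporter. Stimulated 24 h post-transfection for 18 h at 10 μM. TLCA 10 μM as receptor-dependent reference; forskolin 10 μM as receptor-independent cAMP control. Luciferase normalized to Renilla; mean ± standard error.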

[4] = biological target: T3, G-protein coupled bile acid receptor 1 (Mus musculus) (UniProt Q80SS6); test: Agonist activity at GP-BAR1 in mouse GLUTag cells assessed as increase in intracellular cAMP level; assay type: functional, cell-based
T3 sequence (whole entry): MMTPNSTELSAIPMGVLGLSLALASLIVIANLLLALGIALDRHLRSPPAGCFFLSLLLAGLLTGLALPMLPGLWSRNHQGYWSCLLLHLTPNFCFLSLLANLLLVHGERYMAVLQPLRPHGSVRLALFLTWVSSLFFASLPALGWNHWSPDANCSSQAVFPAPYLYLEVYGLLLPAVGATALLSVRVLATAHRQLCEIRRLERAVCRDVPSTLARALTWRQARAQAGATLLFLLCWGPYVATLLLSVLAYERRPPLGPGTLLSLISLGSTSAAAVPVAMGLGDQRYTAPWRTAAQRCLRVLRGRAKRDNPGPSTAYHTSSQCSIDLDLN
Procedure, shortened: (§2)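 GLUTag enteroendocrine cells measuring intracellular cAMP generation and GLP-1 released into supernatant. Values are the mean ± SE of four to five experiments; significance is versus untreated cells.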

[5] = biological target: T3, G-protein coupled bile acid receptor 1 (Mus musculus); test: Agonist activity at GP-BAR1 in mouse GLUTag cells assessed as increase in GLP-1 release; assay type: cell-based; procedure, shortened: as §2
[6] = biological target: T1, Bile acid receptor (Homo sapiens); test: Transactivation of human FXR transfected in human HepG2 cells at 1 to 10 uM by beta-galactosidase reporter gene assay; assay type: cell-based
Procedure, shortened: (§3)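 HepG2 cells were grown at 37 °C in MEM with Earle's salts and 10% FBS, then plated at 5 × 10⁴ cells/well. They were transfected with pSG5-FXR, pSG5-RXR, pCMV-β-gal and the IR1 reporter p(hsp27)-TK-LUC, and stimulated 18 h starting 24 h post-transfection. Lines 2 and 3 give the test levels. CDCA 10 μM was the positive control. Luciferase was normalized to β-galactosidase.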

[7] = biological target: T2, G-protein coupled bile acid receptor 1 (Homo sapiens); test: Transactivation of human GP-BAR1 transfected in HEK293T cells assessed as induction of intracellular cAMP production at 10 uM after 18 hrs by luciferase reporter gene assay relative to TLCA; assay type: functional, cell-based; details: HEK-293T; procedure, shortened: as §1
[8] = biological target: T4, Bile acid receptor (Homo sapiens, UniProt Q96RI1); test: Transactivation of human FXR transfected in human HepG2 cells by beta-galactosidase reporter gene assay; assay type: cell-based
T4 sequence (Q96RI1 whole entry): T1 sequence (whole entry)
Procedure, shortened: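 FXR/RXR/β-gal/IR1-luciferase transfected HepG2 cells treated with 0.01, 0.1, 1 and 10 μM; CDCA 10 μM positive control. β-gal-normalized luciferase used to calculate EC50.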

[9] = system: Hepatocyte; test: Upregulation of BESP mRNA expression in mouse primary hepatocytes isolated from FXR deficient mouse; assay type: functional, cell-based
Procedure, shortened: (§4)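 Hepatocytes from wild-type or FXR−/− mice were analysed by real-time PCR for BSEP mRNA, as a measure of FXR-dependent target gene induction. Data are the mean SE of four experiments.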

[10] = biological target: T1, Bile acid receptor (Homo sapiens); test: Transactivation of human FXR transfected in human HepG2 cells at 10 uM by beta-galactosidase reporter gene assay relative to CDCA; assay type: cell-based; details: in the assay text read “luciferase reporter gene assay” for “beta-galactosidase reporter gene assay”
Procedure, shortened: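 HepG2 cells transfected with human FXR, RXR, β-gal and hsp27 IR1-luciferase reporter. 24 h post-transfection, stimulated 18 h at 10 μM, with CDCA 10 μM as positive control. Luciferase RLU divided by β-galactosidase activity; mean ± standard error.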

[11] = biological target: T5, Bile acid receptor (Mus musculus) (UniProt Q60641); test: Agonist activity at FXR in mouse primary hepatocytes assessed as upregulation of BESP mRNA expression; assay type: cell-based; details: Hepatocyte; procedure, shortened: as §4
T5 sequence (whole entry): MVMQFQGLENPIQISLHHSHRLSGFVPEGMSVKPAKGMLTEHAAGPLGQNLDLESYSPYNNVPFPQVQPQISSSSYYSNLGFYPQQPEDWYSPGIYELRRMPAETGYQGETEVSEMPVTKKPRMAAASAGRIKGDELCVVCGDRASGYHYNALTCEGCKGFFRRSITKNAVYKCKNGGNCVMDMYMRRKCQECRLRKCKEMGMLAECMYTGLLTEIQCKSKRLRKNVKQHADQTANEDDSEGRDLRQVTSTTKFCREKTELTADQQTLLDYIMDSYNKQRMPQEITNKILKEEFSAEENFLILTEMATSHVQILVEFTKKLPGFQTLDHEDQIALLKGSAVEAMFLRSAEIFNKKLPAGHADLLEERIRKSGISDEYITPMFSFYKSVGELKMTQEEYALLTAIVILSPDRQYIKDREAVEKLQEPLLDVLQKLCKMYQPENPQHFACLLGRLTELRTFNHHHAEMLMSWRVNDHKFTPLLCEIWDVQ

[12] = biological target: T6, G-protein coupled bile acid receptor 1 (Homo sapiens, UniProt Q8TDU6); test: Transactivation of human GP-BAR1 transfected in HEK293T cells assessed as induction of intracellular cAMP production after 18 hrs by cAMP responsive element containing luciferase reporter gene assay; assay type: functional, cell-based, HEK-293T
T6 sequence (Q8TDU6 whole entry): T2 sequence (whole entry)
Procedure, shortened: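 Concentration–response in GP-BAR1/CRE-luciferase transfected HEK-293T: 0.1, 1 and 10 μM for 18 h, with TLCA 10 μM positive control. Renilla-normalized luciferase used to calculate EC50.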

[13] = biological target: T1, Bile acid receptor (Homo sapiens); test: Transactivation of human FXR transfected in human HepG2 cells at 10 uM by beta-galactosidase reporter gene assay; assay type: cell-based; procedure, shortened: as §3

SMILES	Activity [1]	Activity [2]	further results
C[C@H](CCCCCOS(=O)(=O)O)[C@H]1CC[C@H]2[C@@H]3[C@H](OS(=O)(=O)O)C[C@@H]4C[C@H](OS(=O)(=O)O)CC[C@]4(C)[C@H]3CC[C@]12C	inactive	inactive	
C[C@H](CCCOS(=O)(=O)O)[C@H]1CC[C@H]2[C@@H]3[C@@H](OS(=O)(=O)O)C[C@@H]4C[C@H](OS(=O)(=O)O)CC[C@]4(C)[C@H]3CC[C@]12C	inactive	inactive	
C[C@H](CCCOS(=O)(=O)O)[C@H]1CC[C@H]2[C@@H]3[C@@H](O)C[C@@H]4C[C@H](OS(=O)(=O)O)CC[C@]4(C)[C@H]3CC[C@]12C	inactive	inactive	
C[C@H](CCCCCOS(=O)(=O)O)[C@H]1CC[C@H]2[C@@H]3[C@@H](O)C[C@@H]4C[C@H](OS(=O)(=O)O)CC[C@]4(C)[C@H]3CC[C@]12C	inactive	inactive	
C[C@H](CCC(=O)NCCOS(=O)(=O)O)[C@H]1CC[C@H]2[C@@H]3CC[C@@H]4C[C@H](O)CC[C@]4(C)[C@H]3CC[C@]12C			Activity [3]: Active; Activity [4]: Active; Activity [5]: Active
CC[C@H]1[C@@H](O)[C@@H]2[C@H](CC[C@]3(C)[C@@H]([C@H](C)CCOS(=O)(=O)O)CC[C@@H]23)[C@@]2(C)CC[C@@H](O)C[C@@H]12	inactive		Activity [6]: Active
CC[C@H]1[C@@H](O)[C@@H]2[C@H](CC[C@]3(C)[C@@H]([C@H](C)CCCOS(=O)(=O)O)CC[C@@H]23)[C@@]2(C)CC[C@@H](O)C[C@@H]12	inactive		Efficacy [7]: 112%; pEC50 [8]: 6.00; Activity [4]: Active; Activity [9]: inactive; Efficacy [10]: 852%; Activity [11]: Active; Activity [5]: Active; pEC50 [12]: 6.70
CC[C@H]1[C@@H](O)[C@@H]2[C@H](CC[C@]3(C)[C@@H]([C@H](C)CCC(=O)O)CC[C@@H]23)[C@@]2(C)CC[C@@H](O)C[C@@H]12	inactive		Activity [4]: Active; Activity [9]: inactive; Activity [13]: Active; Activity [11]: Active; Activity [5]: Active
C[C@H](CCCOS(=O)(=O)O)[C@H]1CC[C@H]2[C@@H]3[C@@H](O)C[C@@H]4C[C@H](O)CC[C@]4(C)[C@H]3CC[C@]12C	inactive	inactive	
C[C@H](CCCCCOS(=O)(=O)O)[C@H]1CC[C@H]2[C@@H]3[C@H](O)C[C@@H]4C[C@H](O)CC[C@]4(C)[C@H]3CC[C@]12C	inactive		Activity [3]: Active; Activity [13]: Active
CC[C@H]1[C@@H](OS(=O)(=O)O)[C@@H]2[C@H](CC[C@]3(C)[C@@H]([C@H](C)CCCOS(=O)(=O)O)CC[C@@H]23)[C@@]2(C)CC[C@@H](OS(=O)(=O)O)C[C@@H]12	inactive	inactive	
C[C@H](CCCCCOS(=O)(=O)O)[C@H]1CC[C@H]2[C@@H]3[C@@H](OS(=O)(=O)O)C[C@@H]4C[C@H](OS(=O)(=O)O)CC[C@]4(C)[C@H]3CC[C@]12C	inactive	inactive	
CC[C@H]1[C@@H](OS(=O)(=O)O)[C@@H]2[C@H](CC[C@]3(C)[C@@H]([C@H](C)CCOS(=O)(=O)O)CC[C@@H]23)[C@@]2(C)CC[C@@H](OS(=O)(=O)O)C[C@@H]12	inactive	inactive	
C[C@H](CCC(=O)O)[C@H]1CC[C@H]2[C@@H]3[C@H](O)C[C@@H]4C[C@H](O)CC[C@]4(C)[C@H]3CC[C@]12C	inactive		
C[C@H](CCCO)[C@H]1CC[C@H]2[C@@H]3[C@@H](O)C[C@@H]4C[C@H](OS(=O)(=O)O)CC[C@]4(C)[C@H]3CC[C@]12C	inactive	inactive	
C=C[C@@]1(C)CC(=O)[C@]2(O)[C@@]3(C)[C@@H](O)CCC(C)(C)[C@@H]3[C@H](O)[C@H](OC(C)=O)[C@@]2(C)O1	Active		
C[C@H](CCCOS(=O)(=O)O)[C@H]1CC[C@H]2[C@@H]3[C@H](O)C[C@@H]4C[C@H](O)CC[C@]4(C)[C@H]3CC[C@]12C	inactive	inactive	
C[C@H](CCCOS(=O)(=O)O)[C@H]1CC[C@H]2[C@@H]3[C@H](OS(=O)(=O)O)C[C@@H]4C[C@H](OS(=O)(=O)O)CC[C@]4(C)[C@H]3CC[C@]12C	inactive	inactive	
C[C@H](CCCCCOS(=O)(=O)O)[C@H]1CC[C@H]2[C@@H]3[C@@H](O)C[C@@H]4C[C@H](O)CC[C@]4(C)[C@H]3CC[C@]12C	inactive	inactive	
